Data: ChEMBL document CHEMBL1155887, “Structure-activity relationships of 2-aryl-1H-indole inhibitors of the NorA efflux pump in Staphylococcus aureus” (2008)
≈ marks a conversion by molar mass, not a printed value. Calls of active or inactive are those of the source. The calls are words filed in the database; no cut-off is given here.

Assays:
[1] = molecular target: T1, Quinolone resistance protein NorA (Staphylococcus aureus) (UniProt P0A0J7); assay: Inhibition of NorA efflux pump in NorA knockout Staphylococcus aureus K1758 assessed as drug level required for two fold potentiation of berberine MIC at 1.56 to 100 ug/mL after 20 hrs by serial dilution method
T1 sequence (whole entry): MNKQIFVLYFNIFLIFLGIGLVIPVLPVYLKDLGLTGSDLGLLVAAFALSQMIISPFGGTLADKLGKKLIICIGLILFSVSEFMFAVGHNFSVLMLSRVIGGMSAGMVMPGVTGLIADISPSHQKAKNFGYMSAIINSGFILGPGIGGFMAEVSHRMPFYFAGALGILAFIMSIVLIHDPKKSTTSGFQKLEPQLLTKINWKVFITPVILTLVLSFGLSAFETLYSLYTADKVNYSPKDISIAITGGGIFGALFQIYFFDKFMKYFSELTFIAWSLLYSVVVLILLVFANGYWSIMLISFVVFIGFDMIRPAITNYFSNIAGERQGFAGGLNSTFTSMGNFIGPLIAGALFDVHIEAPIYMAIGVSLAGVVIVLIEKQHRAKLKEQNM

[2] = molecular target: T1, Quinolone resistance protein NorA (Staphylococcus aureus); assay: Inhibition of NorA efflux pump in wild type Staphylococcus aureus 8325-4 assessed as drug level required for two fold potentiation of berberine MIC at 1.56 to 100 ug/mL after 20 hrs by serial dilution method
Summary of the method: (§1)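 Checkerboard of serial 2-fold dilutions of berberine chloride against inhibitor, with inhibitor at 1.56–100 µg/mL. Berberine ranges were 12.5–100 µg/mL for 8325-4 and 200–800 µg/mL for K2378. Each agent was also diluted alone. Cells at 5 10^5 CFU/mL (final), 37 °C for 20 h, read at 600 nm; OD <0.05 counted as no growth. Inhibitor MIC is the lowest concentration lowering the berberine MIC at least 2-fold.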

[3] = molecular target: T1, Quinolone resistance protein NorA (Staphylococcus aureus); assay: Inhibition of NorA efflux pump in Staphylococcus aureus K2378 overexpressing NorA assessed as drug level required for two fold potentiation of berberine MIC at 1.56 to 100 ug/mL after 20 hrs by serial dilution method; summary of the method: as §1
Staphylococcus aureus [4] = assay: Antibacterial activity against NorA knockout Staphylococcus aureus K1758 after 18 to 20 hrs by serial dilution method; format: functional
Summary of the method: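 Compound alone, without berberine: cells at 10^5 CFU/mL in broth, serial 2-fold dilutions of compound, 18–20 h at 37 °C, growth read at 600 nm. MIC is the lowest concentration giving complete growth inhibition. The testing limit was 1000 µM.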

Staphylococcus aureus [5] = assay: Antibacterial activity against wild type Staphylococcus aureus 8325-4 after 18 to 20 hrs by serial dilution method; format: functional
Summary of the method: (§2)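 Compound alone, without berberine. Cells at 10^5 CFU/mL inoculated into broth and given serial 2-fold dilutions of compound. Incubated 18–20 h at 37 °C, with growth read as absorbance at 600 nm. MIC is the concentration completely inhibiting growth; testing limit 1000 µM.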

Staphylococcus aureus [6] = assay: Antibacterial activity against Staphylococcus aureus K2378 overexpressing NorA after 18 to 20 hrs by serial dilution method; format: functional; summary of the method: as §2
Escherichia coli [7] = assay: Antibacterial activity against Escherichia coli O157:H7; format: functional
Summary of the method: (§3)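 Gram-negative and Gram-positive panel, MIC in µg/mL. Highest concentration tested was 200 µg/mL for E. coli O157:H7 and 100 µg/mL for Clostridium perfringens.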

Escherichia coli [8] = assay: Antibacterial activity against Escherichia coli BW-25113; format: functional
Summary of the method: (§4)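 Panel of Gram-negative and Gram-positive non-Clostridium strains, compound alone: MIC in µg/mL, with 200 µg/mL the highest concentration tested.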

Escherichia coli [9] = assay: Antibacterial activity against Escherichia coli UT189; format: functional; summary of the method: as §4
Salmonella typhimurium = assay: Antibacterial activity against Salmonella Typhimurium CS132; format: functional, Salmonella enterica subsp. enterica serovar Typhimurium; details: Salmonella enterica; summary of the method: as §4
Pseudomonas aeruginosa [10] = assay: Antibacterial activity against Pseudomonas aeruginosa PAO1; format: functional; summary of the method: as §4
Pseudomonas aeruginosa [11] = assay: Antibacterial activity against Pseudomonas aeruginosa PA14; format: functional; summary of the method: as §4
Clostridioides difficile [12] = assay: Antibacterial activity against Clostridium difficile VP110463; format: functional
Summary of the method: (§5)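 Clostridium difficile panel, compound alone: MIC in µg/mL, with 100 µg/mL the highest concentration tested.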

Clostridioides difficile [13] = assay: Antibacterial activity against Clostridium difficile CD196; format: functional; summary of the method: as §5
Clostridioides difficile [14] = assay: Antibacterial activity against Clostridium difficile CD2001; format: functional; summary of the method: as §5
Enterococcus faecalis [15] = assay: Antibacterial activity against Enterococcus faecalis MMH594; format: functional; summary of the method: as §4
Enterococcus faecalis [16] = assay: Antibacterial activity against Enterococcus faecalis V583; format: functional; summary of the method: as §4
Enterococcus faecalis [17] = assay: Antibacterial activity against Enterococcus faecalis OG1RF; format: functional; summary of the method: as §4
Clostridium perfringens = assay: Antibacterial activity against Clostridium perfringens; format: functional; summary of the method: as §3
[18] = molecular target: T1, Quinolone resistance protein NorA (Staphylococcus aureus); assay: Inhibition of NorA efflux pump in wild type Staphylococcus aureus 8325-4 assessed as ratio of berberine MIC in presence to absence of inhibitor
[19] = molecular target: T1, Quinolone resistance protein NorA (Staphylococcus aureus); assay: Inhibition of NorA efflux pump overexpressing Staphylococcus aureus 8325-4 K2378 assessed as ratio of berberine MIC in presence to absence of inhibitor
[20] = molecular target: T1, Quinolone resistance protein NorA (Staphylococcus aureus); assay: Inhibition of NorA efflux pump overexpressed Staphylococcus aureus K2361 assessed as increase in antibacterial activity of berberine at 0.8 ug/mL
[21] = molecular target: T1, Quinolone resistance protein NorA (Staphylococcus aureus); assay: Inhibition of NorA efflux pump overexpressed Staphylococcus aureus K2361 assessed as increase in antibacterial activity of berberine at 3 ug/mL
[22] = molecular target: T1, Quinolone resistance protein NorA (Staphylococcus aureus); assay: Inhibition of NorA efflux pump overexpressed in Staphylococcus aureus 1199B assessed as increase in susceptibility to ciprofloxacin at 1.5 ug/mL by serial broth microdilution method

| SMILES | MIC [2] | MIC [3] | MIC (Staphylococcus aureus [4]) | MIC (Staphylococcus aureus [5]) | Activity [1] | further results |
| --- | --- | --- | --- | --- | --- | --- |
| COC(=O)c1cccc(-c2cc3cc([N+](=O)[O-])ccc3[nH]2)c1 | 1 µM | 1 µM | > 1000 µM | > 1000 µM |  | MIC [1]: 0.51 µM |
| OCc1ccc2[nH]c(-c3ccccc3)cc2c1 |  |  | 14 µM (≈ 3.13 µg/mL) | 28 µM (≈ 6.25 µg/mL) |  | MIC (Staphylococcus aureus [6]): 28 µM (≈ 6.25 µg/mL); MIC (Escherichia coli [7]): > 200 µg/mL; MIC (Escherichia coli [8]): > 200 µg/mL; MIC (Escherichia coli [9]): > 200 µg/mL; MIC (Salmonella typhimurium): > 200 µg/mL; MIC (Pseudomonas aeruginosa [10]): > 200 µg/mL; MIC (Pseudomonas aeruginosa [11]): > 200 µg/mL; MIC (Clostridioides difficile [12]): > 100 µg/mL; MIC (Clostridioides difficile [13]): > 100 µg/mL; MIC (Clostridioides difficile [14]): > 100 µg/mL; MIC (Enterococcus faecalis [15]): > 200 µg/mL; MIC (Enterococcus faecalis [16]): > 200 µg/mL; MIC (Enterococcus faecalis [17]): > 200 µg/mL; MIC (Clostridium perfringens): > 100 µg/mL |
| OCc1cccc(-c2cc3ccccc3[nH]2)c1 | 45 µM | 45 µM | > 1000 µM | > 1000 µM | inactive |  |
| c1ccc(-c2cc3ccccc3[nH]2)cc1 [2-PHENYL-1H-INDOLE] | 65 µM | 259 µM | > 1000 µM | > 1000 µM | inactive | Ratio [18]: 4; Ratio [19]: 4 |
| O=[N+]([O-])c1ccc2[nH]c(-c3ccccc3CO)cc2c1 | 47 µM | 47 µM | > 1000 µM | > 1000 µM |  | MIC [1]: 24 µM |
| O=[N+]([O-])c1ccc2[nH]c(-c3cc(OCc4ccccc4)ccc3CO)cc2c1 |  |  |  |  |  | fold change (FC) [20]: > 15 |
| OCc1ccc(-c2cc3ccccc3[nH]2)cc1 | 22 µM | 45 µM | > 1000 µM | > 1000 µM | inactive |  |
| COC(=O)c1ccccc1-c1cc2cc([N+](=O)[O-])ccc2[nH]1 | 34 µM | inactive | > 1000 µM | > 1000 µM | inactive |  |
| COC(=O)c1cccc(-c2cc3ccccc3[nH]2)c1 | 5 µM | 10 µM | > 1000 µM | > 1000 µM |  | MIC [1]: 40 µM |
| O=C(O)c1ccc2[nH]c(-c3ccccc3)cc2c1 |  |  | > 1000 µM | > 1000 µM | inactive | Activity [2]: inactive; Activity [3]: inactive |
| O=[N+]([O-])c1ccc2[nH]c(-c3cccc(CO)c3)cc2c1 | 5 µM | 9 µM | > 1000 µM | > 1000 µM |  | MIC [1]: 9 µM |
| COC(=O)c1ccccc1-c1cc2ccccc2[nH]1 | 20 µM | 20 µM | > 1000 µM | > 1000 µM | inactive |  |
| N#Cc1ccc2[nH]c(-c3ccccc3)cc2c1 | 3.6 µM | 7.1 µM | > 1000 µM | > 1000 µM | inactive | Ratio [18]: 2; Ratio [19]: 2 |
| COC(=O)c1ccc2[nH]c(-c3ccccc3)cc2c1 |  |  | > 1000 µM | > 1000 µM | inactive | Activity [2]: inactive; Activity [3]: inactive |
| COC(=O)c1ccc(-c2cc3ccccc3[nH]2)cc1 | 20 µM | 40 µM | > 1000 µM | > 1000 µM | inactive |  |
| O=[N+]([O-])c1ccc2[nH]c(-c3ccccc3)cc2c1 | 1.3 µM | 1.3 µM | > 1000 µM | > 1000 µM |  | Activity [21]: Active; MIC [1]: 0.63 µM; Ratio [18]: 2; Ratio [19]: 2; fold change (FC) [22]: 4 |
| O=S(=O)(O)c1ccc2[nH]c(-c3ccccc3)cc2c1 |  |  | > 1000 µM | > 1000 µM | inactive | Activity [2]: inactive; Activity [3]: inactive |
| COc1ccc2cc3[n+](cc2c1OC)CCc1cc2c(cc1-3)OCO2 [BERBERINE CHLORIDE] |  |  | 67 µM | 269 µM |  | MIC (Staphylococcus aureus [6]): 2150 µM |
| COC(=O)c1ccc(-c2cc3cc([N+](=O)[O-])ccc3[nH]2)cc1 | 17 µM | inactive | > 1000 µM | > 1000 µM | inactive |  |
| NS(=O)(=O)c1ccc2[nH]c(-c3ccccc3)cc2c1 |  |  | > 1000 µM | > 1000 µM | inactive | Activity [2]: inactive; Activity [3]: inactive |
| O=[N+]([O-])c1ccc2[nH]c(-c3ccc(CO)cc3)cc2c1 | 2 µM | 2 µM | > 1000 µM | > 1000 µM |  | MIC [1]: 5 µM |
| COS(=O)(=O)c1ccc2[nH]c(-c3ccccc3)cc2c1 |  |  | 174 µM (≈ 50 µg/mL) | 174 µM (≈ 50 µg/mL) |  | MIC (Staphylococcus aureus [6]): 174 µM (≈ 50 µg/mL) |
| CCCOS(=O)(=O)c1ccc2[nH]c(-c3ccccc3)cc2c1 |  |  | 79.3 µM (≈ 25 µg/mL) | 79.3 µM (≈ 25 µg/mL) |  | MIC (Staphylococcus aureus [6]): 79.3 µM (≈ 25 µg/mL) |
| OCc1ccccc1-c1cc2ccccc2[nH]1 | 45 µM | 45 µM | > 1000 µM | > 1000 µM | inactive |  |
